How the values were obtained:
A-375 [1] = assay: Antiproliferative activity against human A375 cells at 1.23 ug/ml for 24 hrs by MTT assay; format: functional; details: A-375, 24 h
Method in brief: (§1)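 HEP-3B or A-375 cells were grown in DMEM with 10% FBS, 5% HBSS, penicillin, streptomycin and amphotericin B at 37 C and 5% CO2. Cells were seeded at 2 × 10^4 per well and preincubated for 24 h. They were then exposed to ten 1:3 serial dilutions from a top concentration of 100, made from 2% DMSO stocks. MTT was added for 3 h, formazan was dissolved in DMSO, and A550 was read. Wells were run in triplicate across three independent experiments. IC50 came from dose-response curves.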

A-375 [2] = assay: Antiproliferative activity against human A375 cells at 0.05 ug/ml for 24 hrs by MTT assay; format: functional; details: A-375, 24 h; method in brief: as §1
A-375 [3] = assay: Antiproliferative activity against human A375 cells at 11.11 ug/ml for 24 hrs by MTT assay; format: functional; details: A-375, 24 h; method in brief: as §1
A-375 [4] = assay: Antiproliferative activity against human A375 cells at 33.33 ug/ml for 24 hrs by MTT assay; format: functional; details: A-375, 24 h; method in brief: as §1
[5] = Antiproliferative activity against human Hep3B cells at 33.33 ug/ml for 24 hrs by MTT assay; format: functional, Hep 3B2; method in brief: as §1
A-375 (human melanoma) = assay: Antiproliferative activity against human A375 cells for 24 hrs by MTT assay; details: A-375, 24 h
[6] = Antiproliferative activity against human Hep3B cells at 11.11 ug/ml for 24 hrs by MTT assay; format: functional, Hep 3B2; method in brief: as §1
[7] = Antiproliferative activity against human Hep3B cells at 1.23 ug/ml for 24 hrs by MTT assay; format: functional, Hep 3B2; method in brief: as §1
[8] = target: Dihydroorotate dehydrogenase (quinone), mitochondrial (Homo sapiens, UniProt Q02127); assay: Inhibition of recombinant human DHODH activity after 20 mins by DCIP dye based colorimetric analysis in presence of 1 mM L-dihydroorotate and 0.1 mM CqD
[9] = Antiproliferative activity against human Hep3B cells at 0.41 ug/ml for 24 hrs by MTT assay; format: functional, Hep 3B2; method in brief: as §1
[10] = Antiproliferative activity against human Hep3B cells at 0.01 ug/ml for 24 hrs by MTT assay; format: functional, Hep 3B2; method in brief: as §1
HEP-3B (human hepatoma) = assay: Antiproliferative activity against human Hep3B cells for 24 hrs by MTT assay
A-375 [11] = assay: Antiproliferative activity against human A375 cells at 0.02 ug/ml for 24 hrs by MTT assay; format: functional; details: A-375, 24 h; method in brief: as §1
[12] = Antiproliferative activity against human Hep3B cells at 0.02 ug/ml for 24 hrs by MTT assay; format: functional, Hep 3B2; method in brief: as §1
A-375 [13] = assay: Antiproliferative activity against human A375 cells at 0.41 ug/ml for 24 hrs by MTT assay; format: functional; details: A-375, 24 h; method in brief: as §1
A-375 [14] = assay: Antiproliferative activity against human A375 cells at 0.01 ug/ml for 24 hrs by MTT assay; format: functional; details: A-375, 24 h; method in brief: as §1
[15] = Antiproliferative activity against human Hep3B cells at 3.7 ug/ml for 24 hrs by MTT assay; format: functional, Hep 3B2; method in brief: as §1
[16] = Retention time of compound by HPLC analysis; format: physicochemical
[17] = Antiproliferative activity against human Hep3B cells at 100 ug/ml for 24 hrs by MTT assay; format: functional, Hep 3B2; method in brief: as §1
A-375 [18] = assay: Antiproliferative activity against human A375 cells at 3.7 ug/ml for 24 hrs by MTT assay; format: functional; details: A-375, 24 h; method in brief: as §1
A-375 [19] = assay: Antiproliferative activity against human A375 cells at 0.14 ug/ml for 24 hrs by MTT assay; format: functional; details: A-375, 24 h; method in brief: as §1
A-375 [20] = assay: Antiproliferative activity against human A375 cells at 100 ug/ml for 24 hrs by MTT assay; format: functional; details: A-375, 24 h; method in brief: as §1
[21] = Antiproliferative activity against human Hep3B cells at 0.05 ug/ml for 24 hrs by MTT assay; format: functional, Hep 3B2; method in brief: as §1
[22] = Antiproliferative activity against human Hep3B cells at 0.14 ug/ml for 24 hrs by MTT assay; format: functional, Hep 3B2; method in brief: as §1

Chain of Dihydroorotate dehydrogenase (quinone), mitochondrial (Q02127 whole entry): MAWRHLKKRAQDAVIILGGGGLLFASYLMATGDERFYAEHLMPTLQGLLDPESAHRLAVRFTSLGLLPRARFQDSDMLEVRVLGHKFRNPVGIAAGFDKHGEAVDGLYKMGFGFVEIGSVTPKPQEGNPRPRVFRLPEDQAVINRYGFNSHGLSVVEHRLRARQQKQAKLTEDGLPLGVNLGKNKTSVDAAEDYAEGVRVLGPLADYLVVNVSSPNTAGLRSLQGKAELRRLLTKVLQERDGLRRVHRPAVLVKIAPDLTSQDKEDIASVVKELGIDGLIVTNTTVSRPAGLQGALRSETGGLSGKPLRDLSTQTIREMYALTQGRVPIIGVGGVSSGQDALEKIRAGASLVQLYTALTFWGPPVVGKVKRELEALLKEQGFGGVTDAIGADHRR

IC50 (A-375 (human melanoma)) [µM] | IC50 (HEP-3B (human hepatoma)) [µM] | Retention_time [16] [min] | Structure (SMILES) | inhibition at 1.23 µg/mL (A-375 [1]) [%] | inhibition at 0.05 µg/mL (A-375 [2]) [%] | inhibition at 11.11 µg/mL (A-375 [3]) [%] | inhibition at 33.33 µg/mL (A-375 [4]) [%] | inhibition at 33.33 µg/mL [5] [%] | inhibition at 11.11 µg/mL [6] [%] | inhibition at 1.23 µg/mL [7] [%] | inhibition at 0.41 µg/mL [9] [%] | inhibition at 0.01 µg/mL [10] [%] | inhibition at 0.02 µg/mL (A-375 [11]) [%] | inhibition at 0.02 µg/mL [12] [%] | inhibition at 0.41 µg/mL (A-375 [13]) [%] | inhibition at 0.01 µg/mL (A-375 [14]) [%] | inhibition at 3.7 µg/mL [15] [%] | inhibition at 100 µg/mL [17] [%] | inhibition at 3.7 µg/mL (A-375 [18]) [%] | inhibition at 0.14 µg/mL (A-375 [19]) [%] | further results
31.6 | 26 | 7 | Cc1ccc2nc(C(=O)Nc3c(F)cc(-c4cccc(F)c4)cc3F)c(C)c(C(=O)O)c2c1 | 3.65 | 0.35 | 19.2 | 26.3 | 41.2 | 35.6 | 21.3 | 15.2 | 0.36 | 0.02 | 1.05 | 1.53 | -1.05 | 31.3 | 75.2 | 9.25 | 0.98 | inhibition at 100 µg/mL (A-375 [20]): 37.3%; inhibition at 0.05 µg/mL [21]: 2.11%; inhibition at 0.14 µg/mL [22]: 6.34%
14.3 | > 100 | 6.9 | COc1ccc2nc(C(=O)Nc3c(F)cc(-c4cccc(F)c4)cc3F)c(C)c(C(=O)O)c2c1 | 10.2 | 1.05 | 35.2 | 44.5 | 7.24 | 2.34 | 1.05 | 0.68 | -0.68 | 0.13 | -0.57 | 3.87 | 0.05 | 1.62 | 28.3 | 24.6 | 2.06 | inhibition at 100 µg/mL (A-375 [20]): 58.7%; inhibition at 0.05 µg/mL [21]: -0.66%; inhibition at 0.14 µg/mL [22]: 0.02%

Further lines, the compound ahead of its results:

Structure (SMILES) | IC50 (A-375 (human melanoma)) [µM] | IC50 (HEP-3B (human hepatoma)) [µM] | Retention_time [16] [min] | inhibition at 1.23 µg/mL (A-375 [1]) [%] | inhibition at 0.05 µg/mL (A-375 [2]) [%] | inhibition at 11.11 µg/mL (A-375 [3]) [%] | inhibition at 33.33 µg/mL (A-375 [4]) [%] | inhibition at 33.33 µg/mL [5] [%] | inhibition at 11.11 µg/mL [6] [%] | inhibition at 1.23 µg/mL [7] [%] | inhibition at 0.41 µg/mL [9] [%] | inhibition at 0.01 µg/mL [10] [%] | inhibition at 0.02 µg/mL (A-375 [11]) [%] | inhibition at 0.02 µg/mL [12] [%] | inhibition at 0.41 µg/mL (A-375 [13]) [%] | inhibition at 0.01 µg/mL (A-375 [14]) [%] | inhibition at 3.7 µg/mL [15] [%] | inhibition at 100 µg/mL [17] [%] | inhibition at 3.7 µg/mL (A-375 [18]) [%] | inhibition at 0.14 µg/mL (A-375 [19]) [%] | further results
Cc1c(C(=O)Nc2c(F)cc(-c3cccc(F)c3)cc2F)nc2ccc(F)cc2c1C(=O)O | 14.7 | 81.9 | 7.2 | 16.3 | 0.37 | 36.2 | 41.3 | 34.3 | 26.3 | 2.45 | 1.06 | -0.35 | -0.22 | -0.13 | 3.02 | -0.56 | 11.2 | 65.2 | 24.5 | 1.05 | IC50 [8]: 4.58 µM; inhibition at 100 µg/mL (A-375 [20]): 64.3%; inhibition at 0.05 µg/mL [21]: 0.05%; inhibition at 0.14 µg/mL [22]: 0.65%
Cc1c(C(=O)Nc2c(F)cc(-c3cccc(F)c3)cc2F)nc2ccc(OC(F)(F)F)cc2c1O | 85.5 | 38.3 | 6.3 | 1.57 | -0.13 | 11.3 | 12.3 | 41.2 | 37.9 | 17.2 | 5.62 | 0.32 | -0.35 | 0.67 | 1.02 | -0.68 | 26.4 | 80.3 | 2.06 | 0.06 | inhibition at 100 µg/mL (A-375 [20]): 25.6%; inhibition at 0.05 µg/mL [21]: 1.05%; inhibition at 0.14 µg/mL [22]: 2.01%
CCOc1ccc2nc(C(=O)Nc3c(F)cc(-c4cccc(F)c4)cc3F)c(C)c(O)c2c1 | > 100 | > 100 | 7.2 | 2.96 | 1.02 | 15.3 | 16.3 | 11.2 | 2.03 | 1.03 | 0.26 | -0.5 | 0.68 | -0.32 | 2.05 | 0.23 | 1.56 | 33.2 | 4.56 | 1.54 | inhibition at 100 µg/mL (A-375 [20]): 37.9%; inhibition at 0.05 µg/mL [21]: -0.04%; inhibition at 0.14 µg/mL [22]: 0.01%
Cc1c(C(=O)Nc2ccc(-c3ccccc3)cc2)nc2ccccc2c1C(=O)O | 83.5 | > 100 | 6.8 | 7.65 | 0.87 | 20.3 | 25.6 | 11.2 | 3.25 | 1.25 | 0.98 | -0.68 | 0.12 | -0.35 | 2.38 | -0.35 | 2.31 | 44.4 | 16.3 | 1.56 | inhibition at 100 µg/mL (A-375 [20]): 50.3%; inhibition at 0.05 µg/mL [21]: -0.12%; inhibition at 0.14 µg/mL [22]: 0.03%
Cc1c(C(=O)Nc2ccc(-c3ccccc3)cc2)nc2ccccc2c1O | 37.2 | 75.5 | 6.9 | 4.56 | 1.05 | 26.5 | 34.3 | 46.2 | 38.3 | 14.2 | 9.34 | 0.23 | 0.06 | 1.05 | 2.65 | -0.11 | 21.5 | 84.2 | 17.2 | 1.98 | inhibition at 100 µg/mL (A-375 [20]): 52.3%; inhibition at 0.05 µg/mL [21]: 1.68%; inhibition at 0.14 µg/mL [22]: 3.02%
Cc1c(C(=O)Nc2c(F)cc(-c3cccc(F)c3)cc2F)nc2ccc(F)cc2c1O | > 100 | 65.2 | 6.9 | 2.34 | 0.05 | 16.2 | 28.8 | 41.2 | 31.3 | 15.3 | 4.85 | -0.12 | -0.13 | 0.35 | 0.86 | -0.35 | 22.3 | 75.2 | 7.85 | 0 | inhibition at 100 µg/mL (A-375 [20]): 51.3%; inhibition at 0.05 µg/mL [21]: 1.25%; inhibition at 0.14 µg/mL [22]: 2.65%
